No end group written: not given here.
Assays:
LLC-MK2 cells = test: Cytotoxicity, MTS cell viability assay; format: cell-based, Rhesus Monkey; settings: 1 to 500 µM peptide, 24, 48 and 72 hours, triplicate
DENV-2 = test: Plaque formation assay; format: cell-based, DENV-2 (strain New Guinea C); settings: dose-response curve
Summary of the method: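 LLC-MK2 monkey kidney cells (passage <50; DMEM + 10% FBS, 37°C, 5% CO2) were seeded at 3×10^5 cells/well and exposed to a mixture of about 200 PFU DENV-2 New Guinea C (grown in C6/36 cells) and peptide. Plaques per well were counted and normalized to untreated controls as percent inhibition. Run in triplicate.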

| Sequence | Toxicity compared to untreated control (LLC-MK2 cells) | maximum inhibition activity against DENV-2 (DENV-2; at 500 µM, mean ± SD, triplicate) | IC50 (DENV-2; read-out: IC50 against DENV-2, LLC-MK2 cells) [µM] |
| --- | --- | --- | --- |
| IGVRPGKLDL [DET3] | highest toxic effect compared to other peptides | – | – |
| AGVKDGKLDF [DET4] | – | 84.6% ± 5.6 | 35 |

Reference: PMC3638295 (International Journal of Medical Sciences, 2013)
